Measurements as given in ChEMBL document CHEMBL4834438, “Synthesis and Biological Activity of Triterpene-Coumarin Conjugates” (J Nat Prod, 2021).
The source made the active and inactive calls. The calls are words filed in the database; no cut-off is given here.

Legend:
[1] = test system: B16-F10; assay: Induction of apoptosis in mouse B16-F10 cells assessed as necrotic cells at IC50 concentrations measured after 72 hrs by Annexin V-FITC/Propidium iodide staining based FACS cytometry analysis; assay type: functional
Method in brief: (§1)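 Seeding in 24-well plates was 5 × 10^4 B16–F10, 6 × 10^4 HT29 or 15 × 10^4 Hep G2 per well, followed by 24 h growth. Cells were treated in triplicate for 72 h at the respective IC50. Harvested cells went into HEPES binding buffer (pH 7.4, 140 mM NaCl, 2.5 mM CaCl2), with Annexin V-FITC added for 15 min at room temperature in the dark, then PI just before FACScan. About 10 × 10^3 cells were counted per sample. Results are mean ± SEM, relative to untreated control.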

[2] = test system: HepG2; assay: Induction of apoptosis in human HepG2 cells assessed as necrotic cells at IC50 concentrations measured after 72 hrs by Annexin V-FITC/Propidium iodide staining based FACS cytometry analysis; assay type: functional; method in brief: as §1
[3] = test system: B16-F10; assay: Cell cycle arrest in mouse B16-F10 cells assessed as decrease in cells accumulation in S phase at IC50 concentrations measured after 72 hrs by Propidium iodide staining based FACS cytometry analysis; assay type: functional; set-up: scale not given: the % may be the effect or the level left
Method in brief: (§2)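 Cells were seeded in 24-well plates (5 × 10^4 B16–F10 or 6 × 10^4 HT29 per well) and grown 24 h in DMEM with 10% FCS and 2 mM glutamine at 37 °C, 5% CO2. They were then exposed 72 h at the cancer-line IC50, washed in PBS, trypsinized and taken up in TBS, then in Vindelov buffer (RNase, PI, pH 8). Cells were kept on ice and given extra PI before reading. About 10 × 10^3 cells were read per run by FACS at 488 nm. Three experiments, two replicates each, reported as mean ± SEM.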

[4] = test system: HT-29; assay: Cell cycle arrest in human HT-29 cells assessed as increase in cells accumulation in G0/G1 phase at IC50 concentrations measured after 72 hrs by Propidium iodide staining based FACS cytometry analysis; assay type: functional; method in brief: as §2
[5] = test system: HT-29; assay: Cell cycle arrest in human HT-29 cells assessed as decrease in cells accumulation in S phase at IC50 concentrations measured after 72 hrs by Propidium iodide staining based FACS cytometry analysis; assay type: functional; set-up: scale not given: the % may be the effect or the level left; method in brief: as §2
[6] = test system: B16-F10; assay: Induction of mitochondrial membrane potential loss in mouse B16-F10 cells assessed as fluorescence intensity at IC50 concentration measured after 72 hrs by rhodamine 123 staining based FACScan flow cytometry; assay type: functional, cell-based
Method in brief: (§3)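 The medium was then renewed with dihydrorhodamine, which oxidizes to Rh123, for 1 h at 37 °C in 5% CO2. Cells were washed and resuspended in PBS, and fluorescence was read by FACScan (excitation 500, emission 536 nm). Three experiments, two replicates each, reported as mean ± SEM.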

[7] = test system: HT-29; assay: Induction of mitochondrial membrane potential loss in human HT-29 cells assessed as fluorescence intensity at IC50 concentration measured after 72 hrs by rhodamine 123 staining based FACScan flow cytometry; assay type: functional, cell-based; method in brief: as §3
[8] = test system: B16-F10; assay: Cell cycle arrest in mouse B16-F10 cells assessed as increase in cells accumulation in G0/G1 phase at IC50 concentrations measured after 72 hrs by Propidium iodide staining based FACS cytometry analysis; assay type: functional; method in brief: as §2
[9] = test system: HepG2; assay: Induction of mitochondrial membrane potential loss in human HepG2 cells assessed as fluorescence intensity at IC50 concentration measured after 72 hrs by rhodamine 123 staining based FACScan flow cytometry; assay type: functional, cell-based; method in brief: as §3
[10] = test system: HT-29; assay: Induction of apoptosis in human HT-29 cells assessed as necrotic cells at IC50 concentrations measured after 72 hrs by Annexin V-FITC/Propidium iodide staining based FACS cytometry analysis; assay type: functional; method in brief: as §1
[11] = test system: HT-29; assay: Induction of apoptosis in human HT-29 cells assessed as total apoptosis at IC50 concentrations measured after 72 hrs by Annexin V-FITC/Propidium iodide staining based FACS cytometry analysis; assay type: functional; method in brief: as §1
[12] = test system: HepG2; assay: Induction of apoptosis in human HepG2 cells assessed as total apoptosis at IC50 concentrations measured after 72 hrs by Annexin V-FITC/Propidium iodide staining based FACS cytometry analysis; assay type: functional; method in brief: as §1
[13] = test system: B16-F10; assay: Induction of apoptosis in mouse B16-F10 cells assessed as total apoptosis at IC50 concentrations measured after 72 hrs by Annexin V-FITC/Propidium iodide staining based FACS cytometry analysis; assay type: functional; method in brief: as §1

| SMILES | Activity [1] [%] | Activity [2] [%] | Activity [3] [%] | Activity [4] | Activity [5] [%] | Activity [6] | Activity [7] | Activity [8] | Activity [9] | Activity [10] [%] | Activity [11] [%] | Activity [12] [%] | Activity [13] [%] |
| --- | --- | --- | --- | --- | --- | --- | --- | --- | --- | --- | --- | --- | --- |
| CC1(C)CC[C@]2(C(=O)NCCCNC(=O)c3cc4ccccc4oc3=O)CC[C@]3(C)C(=CC[C@@H]4[C@@]5(C)C[C@@H](O)[C@H](O)C(C)(C)[C@@H]5CC[C@]43C)[C@@H]2C1 | 5 | 5 | 10 | inactive | 10 | inactive | inactive | inactive | Active | 5 |  |  |  |
| CC1(C)CC[C@]2(C(=O)O)CC[C@]3(C)C(=CC[C@@H]4[C@@]5(C)C[C@@H](OC(=O)c6cc7ccccc7oc6=O)[C@H](OC(=O)c6cc7ccccc7oc6=O)C(C)(C)[C@@H]5CC[C@]43C)[C@@H]2C1 | 5 | 5 | 10 |  | 10 | inactive | inactive |  | Active | 5 | 58 | 40 |  |
| CC1(C)CC[C@]2(C(=O)NCCCNC(=O)/C=C/c3ccc(O)cc3)CC[C@]3(C)C(=CC[C@@H]4[C@@]5(C)C[C@@H](O)[C@H](O)C(C)(C)[C@@H]5CC[C@]43C)[C@@H]2C1 | 5 | 5 | 10 |  | 10 | inactive | inactive |  | Active | 5 | 40 | 76 | 40 |
| CC1(C)CC[C@]2(C(=O)NCCCNC(=O)Cc3cc(=O)oc4cc(O)ccc34)CC[C@]3(C)C(=CC[C@@H]4[C@@]5(C)C[C@@H](O)[C@H](O)C(C)(C)[C@@H]5CC[C@]43C)[C@@H]2C1 | 5 | 5 | 10 |  | 10 | inactive | inactive |  | Active | 5 |  | 40 | 85 |
